The text below walks through data of ChEMBL document CHEMBL1136055, “3-Heteroaryl-2-pyridones: benzodiazepine site ligands with functional delectivity for alpha 2/alpha 3-subtypes of human GABA(A) receptor-ion channels” (J Med Chem, 2002).

Test [1] addresses T1, GABA-A receptor; alpha-1/beta-3/gamma-2 (Homo sapiens, UniProt P14867+P18507+P28472).
T1 sequence (P14867 whole entry): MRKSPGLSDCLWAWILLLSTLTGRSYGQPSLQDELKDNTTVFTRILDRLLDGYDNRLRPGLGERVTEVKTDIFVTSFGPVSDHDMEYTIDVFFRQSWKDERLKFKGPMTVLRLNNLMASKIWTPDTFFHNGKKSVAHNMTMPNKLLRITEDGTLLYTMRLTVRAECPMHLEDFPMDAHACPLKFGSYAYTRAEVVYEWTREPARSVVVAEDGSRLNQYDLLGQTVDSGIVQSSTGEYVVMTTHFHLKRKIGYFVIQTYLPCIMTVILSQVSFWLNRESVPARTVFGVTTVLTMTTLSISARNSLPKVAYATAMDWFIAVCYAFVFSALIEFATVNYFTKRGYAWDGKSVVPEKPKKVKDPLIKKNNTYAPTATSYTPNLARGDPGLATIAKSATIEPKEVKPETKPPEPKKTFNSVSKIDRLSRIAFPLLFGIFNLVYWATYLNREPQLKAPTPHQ
T1 sequence (P18507 whole entry): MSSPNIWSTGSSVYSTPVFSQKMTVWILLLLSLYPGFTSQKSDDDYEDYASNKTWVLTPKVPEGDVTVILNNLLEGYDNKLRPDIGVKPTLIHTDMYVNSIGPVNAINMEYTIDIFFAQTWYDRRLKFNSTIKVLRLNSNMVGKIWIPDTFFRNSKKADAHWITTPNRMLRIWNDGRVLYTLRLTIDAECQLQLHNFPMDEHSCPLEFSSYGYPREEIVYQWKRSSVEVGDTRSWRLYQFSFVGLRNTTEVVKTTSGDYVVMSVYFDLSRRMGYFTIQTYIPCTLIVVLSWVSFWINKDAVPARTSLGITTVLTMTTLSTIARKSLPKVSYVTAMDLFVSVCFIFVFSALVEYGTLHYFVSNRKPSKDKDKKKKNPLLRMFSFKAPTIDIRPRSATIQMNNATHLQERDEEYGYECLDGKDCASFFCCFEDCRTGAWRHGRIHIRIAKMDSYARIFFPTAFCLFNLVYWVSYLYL
T1 sequence (P28472 whole entry): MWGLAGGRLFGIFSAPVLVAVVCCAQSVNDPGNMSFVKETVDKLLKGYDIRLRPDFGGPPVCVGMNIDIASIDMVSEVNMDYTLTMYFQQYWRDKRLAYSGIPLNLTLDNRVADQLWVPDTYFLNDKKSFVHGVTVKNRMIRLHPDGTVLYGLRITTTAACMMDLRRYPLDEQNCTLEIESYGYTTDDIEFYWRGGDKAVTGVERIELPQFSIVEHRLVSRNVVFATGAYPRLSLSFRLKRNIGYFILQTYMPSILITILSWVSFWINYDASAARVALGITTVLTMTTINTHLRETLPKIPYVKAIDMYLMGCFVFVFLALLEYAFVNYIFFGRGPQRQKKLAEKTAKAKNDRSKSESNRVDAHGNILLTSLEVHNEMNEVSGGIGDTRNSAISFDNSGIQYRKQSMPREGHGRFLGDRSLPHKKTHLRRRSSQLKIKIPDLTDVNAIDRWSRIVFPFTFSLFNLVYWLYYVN
Description: Inhibition of [3H]Ro-151788 binding to human GABA A receptor (alpha-1-beta-3-gamma-2) stably expressed in L(tk-) cells. In kind it is cell-based.

Test [2] has as its target T2, GABA-A receptor; alpha-3/beta-3/gamma-2 (Homo sapiens, UniProt P18507+P28472+P34903).
T2 sequence (P18507 whole entry): T1 sequence (P18507 whole entry)
T2 sequence (P28472 whole entry): T1 sequence (P28472 whole entry)
T2 sequence (P34903 whole entry): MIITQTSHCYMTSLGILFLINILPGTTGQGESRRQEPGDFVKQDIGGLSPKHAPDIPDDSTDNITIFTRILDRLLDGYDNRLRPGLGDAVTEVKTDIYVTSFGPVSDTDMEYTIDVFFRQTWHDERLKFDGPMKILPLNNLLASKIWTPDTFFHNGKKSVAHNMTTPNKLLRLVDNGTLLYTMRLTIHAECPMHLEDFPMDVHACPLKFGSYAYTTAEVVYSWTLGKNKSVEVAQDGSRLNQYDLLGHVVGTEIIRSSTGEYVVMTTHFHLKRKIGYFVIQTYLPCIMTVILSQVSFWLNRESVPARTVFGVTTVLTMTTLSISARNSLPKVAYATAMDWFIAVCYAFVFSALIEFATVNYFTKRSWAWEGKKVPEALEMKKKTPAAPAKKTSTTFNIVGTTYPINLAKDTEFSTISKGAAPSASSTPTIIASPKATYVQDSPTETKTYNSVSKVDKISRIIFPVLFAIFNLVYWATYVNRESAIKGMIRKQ
Description: Binding affinity by displacement of [3H]Ro-151788 from recombinant human gamma-aminobutyric-acid A receptor alpha3,beta3,gamma2 stably expressed in L cells. Format: cell-based. In short, it runs like this: (§1)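 Competition binding against [3H]Ro15-1788 on cloned human α1/α2/α3/α5 β3γ2S receptors stably expressed in L(tk-) cells. Six to eight test concentrations spaced in half-log steps. Ki given as mean (SEM), n = 3-5, reported to two significant figures.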
On the technique in general: In a radioligand displacement assay an active substance lowers the binding of a labelled ligand.

For test [3], the target named is T3, GABA-A receptor; alpha-5/beta-3/gamma-2 (Homo sapiens, UniProt P18507+P28472+P31644).
T3 sequence (P18507 whole entry): T1 sequence (P18507 whole entry)
T3 sequence (P28472 whole entry): T1 sequence (P28472 whole entry)
T3 sequence (P31644 whole entry): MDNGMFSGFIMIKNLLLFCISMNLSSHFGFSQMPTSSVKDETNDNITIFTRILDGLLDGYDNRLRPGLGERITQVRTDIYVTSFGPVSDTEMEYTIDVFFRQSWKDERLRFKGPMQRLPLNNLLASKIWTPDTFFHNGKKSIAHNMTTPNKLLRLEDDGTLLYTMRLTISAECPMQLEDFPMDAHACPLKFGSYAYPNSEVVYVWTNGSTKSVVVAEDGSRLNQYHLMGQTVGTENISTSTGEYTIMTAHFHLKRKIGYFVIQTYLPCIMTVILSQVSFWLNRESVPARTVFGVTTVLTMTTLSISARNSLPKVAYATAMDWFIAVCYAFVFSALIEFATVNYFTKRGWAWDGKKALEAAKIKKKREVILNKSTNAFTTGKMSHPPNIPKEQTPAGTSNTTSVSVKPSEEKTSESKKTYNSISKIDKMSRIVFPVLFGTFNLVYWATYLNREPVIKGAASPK
Description: Inhibition of [3H]Ro-151788 binding to human GABA A receptor (alpha-5-beta-3-gamma-2) stably expressed in L(tk-) cells. In kind it is cell-based. Put shortly: as §1

Test [4] has as its target T4, GABA-A receptor; alpha-2/beta-3/gamma-2 (Homo sapiens, UniProt P18507+P28472+P47869).
T4 sequence (P18507 whole entry): T1 sequence (P18507 whole entry)
T4 sequence (P28472 whole entry): T1 sequence (P28472 whole entry)
T4 sequence (P47869 whole entry): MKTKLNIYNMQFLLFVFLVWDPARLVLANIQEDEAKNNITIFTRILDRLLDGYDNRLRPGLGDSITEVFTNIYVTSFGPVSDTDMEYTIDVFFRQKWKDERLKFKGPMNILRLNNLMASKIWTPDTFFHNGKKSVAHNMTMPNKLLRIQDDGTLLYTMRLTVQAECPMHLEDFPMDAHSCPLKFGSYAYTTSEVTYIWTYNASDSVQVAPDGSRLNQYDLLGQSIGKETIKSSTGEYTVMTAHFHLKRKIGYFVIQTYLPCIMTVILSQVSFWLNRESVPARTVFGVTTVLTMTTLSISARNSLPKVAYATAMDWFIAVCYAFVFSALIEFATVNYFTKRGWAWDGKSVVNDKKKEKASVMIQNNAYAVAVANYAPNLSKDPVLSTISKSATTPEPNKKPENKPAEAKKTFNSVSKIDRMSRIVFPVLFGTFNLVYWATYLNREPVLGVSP
Briefly: Displacement of [3H]Ro-151788 from human Gamma-aminobutyric acid A receptor alpha-2-beta-3-gamma-2 stably expressed in L(tk-) cells. In kind it is cell-based. In short, it runs like this: as §1

Test [5] deals with GABA-A receptor; alpha-3/beta-3/gamma-2 (Homo sapiens) (UniProt P18507+P28472+P34903). Briefly: Modulatory effect on coapplication with GABA at human Gamma-aminobutyric acid A receptor alpha-3-beta-3-gamma-2 in Xenopus oocytes. In kind it is cell-based. The conditions noted are these: Oocyte. Put shortly: (§2)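 Two-electrode voltage clamp of Xenopus oocytes transiently expressing human α1, α2 or α3 β3γ2S receptors. Test compound is co-applied with GABA at its EC20 (GABA range 4-30 µM). Result is the % change in GABA current, mean (SEM), n = 3-7, at the stated test compound concentration (µM).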

Test [6] deals with GABA-A receptor; alpha-1/beta-3/gamma-2 (Homo sapiens) (UniProt P14867+P18507+P28472). Briefly: Modulatory effect on coapplication with GABA at human Gamma-aminobutyric acid A receptor alpha-1-beta-3-gamma-2 in Xenopus oocyte. Put shortly:
as §2

In test [7] the target is GABA-A receptor; alpha-2/beta-3/gamma-2 (Homo sapiens) (UniProt P18507+P28472+P47869). Description: Modulatory effect on coapplication with GABA at human Gamma-aminobutyric acid A receptor alpha-2-beta-3-gamma-2 expressed inXenopus oocytes. In kind it is cell-based. The conditions noted are these: Oocyte. Put shortly: as §2
Test [8] deals with T3, GABA-A receptor; alpha-5/beta-3/gamma-2. Description: Displacement of [3H]Ro-151788 from human GABA-A receptor alpha-5-beta-3-gamma-2 subunits expressed in L(tk-) cells. In kind it is cell-based. Put shortly: as §1

Where only a bound is given, the exact number is not on record here.

The term Ki denotes a measure of affinity in units of concentration, obtained from inhibition or displacement. In the case of `COC(=O)c1cc(-c2ccccc2)c(-c2ccccc2)n(C)c1=O`, the figures for the Ki in test [1] and in test [2] were 520 nM and 270 nM, respectively.
`COc1ccc(-c2cc(-c3ncc(C)s3)c(=O)n(C)c2-c2ccncc2)cc1`: the Ki in test [3] is more than 1000 nM; in test [1], 330 nM; in test [2], 250 nM; in test [4], 380 nM.
Turning to `COC(=O)c1cc(-c2ccc(OC)cc2)c(-c2ccncc2)n(C)c1=O`, the results for the percent modulation of GABA EC20 response in test [5], in test [6] and in test [7] were -25%, 3% and 8%, respectively. Besides, the inhibitory constant (Ki) in test [3] is 390 nM; in test [1] it was 1020 nM; in test [2], 79 nM; in test [4], 320 nM.
For `COc1ccc(-c2cc(-c3ccccc3)c(=O)n(C)c2-c2ccncc2)cc1`, the percent modulation of GABA EC20 response in test [5] stood at 63%; in test [6], 45%. In addition, the inhibitory constant (Ki) was more than 1000 nM in test [3], 83 nM in test [1], 24 nM in test [2] and 130 nM in test [4].
`COc1ccc(-c2cc(-c3ccsc3)c(=O)n(C)c2-c2ccncc2)cc1`: in test [5], the percent modulation of GABA EC20 response was 18%. Moreover, the Ki in test [3] came out at 450 nM; in test [1], 39 nM; in test [2], 12 nM; in test [4], 51 nM.
As to `COc1ccc(-c2cc(-c3noc(C4CC4)n3)c(=O)n(C)c2-c2ccncc2)cc1`, the results for the percent modulation of GABA EC20 response in test [5], in test [6] and in test [7] were 150%, 120% and 142%, respectively. Also, the results for the Ki in test [1], in test [2] and in test [4] were 310 nM, 60 nM and 240 nM, respectively.
For the molecule `COC(=O)c1cc(-c2ccccc2)c(-c2ccc(N(C)C)cc2)n(C)c1=O`, the Ki in test [3] is more than 667 nM; in test [1], 630 nM; in test [2], 270 nM; in test [4], 470 nM.
Turning to `COc1ccc(-c2cc(-c3nc(C4CC4)cs3)c(=O)n(C)c2-c2ccncc2)cc1`, the percent modulation of GABA EC20 response in test [5] is 35%; in test [6], 29%. Moreover, the Ki in test [3] was more than 1000 nM; in test [1], 31 nM; in test [2], 12 nM; in test [4] it was 24 nM.
`COc1ccc(-c2cc(-c3noc(C)n3)c(=O)n(C)c2-c2ccncc2)cc1`: the percent modulation of GABA EC20 response in test [5] was determined as 81%; in test [6], 111%. The inhibition constant (Ki) in test [1] is 260 nM; in test [2] it was 320 nM; in test [8], 1300 nM; in test [4], 1100 nM.
On to `COc1ccc(-c2cc(C#N)c(OC)nc2-c2ccc(N(C)C)cc2)cc1`, for which the inhibition constant (Ki) is more than 667 nM in test [3], more than 30000 nM in test [1], more than 30000 nM in test [2] and more than 30000 nM in test [4].
With `COc1ccc(-c2cc(-c3nc(C)ns3)c(=O)n(C)c2-c2ccncc2)cc1`, the percent modulation of GABA EC20 response in test [5] was determined as 138%; in test [6], 117%; in test [7], 97%. The Ki in test [3] was more than 667 nM; in test [1] it was 90 nM; in test [2] it was 25 nM; in test [4], 42 nM.
Regarding `Cc1csc(-c2cc(-c3ccc(F)cc3)c(-c3ccncc3)n(C)c2=O)n1`, the percent modulation of GABA EC20 response in test [5] was 41%; in test [6], 57%. The Ki was 380 nM in test [3], 13 nM in test [1], 3.5 nM in test [2] and 8 nM in test [4].
`COc1ccc(-c2cc(-c3nc(C)cs3)c(=O)n(C)c2-c2cccnc2)cc1`: the percent modulation of GABA EC20 response in test [5] turned out to be 77%; in test [6], 78%. For the same molecule, the Ki in test [3] was more than 667 nM; in test [1], 12.8 nM; in test [2], 3.8 nM; in test [4] it was 5 nM.
Regarding `COC(=O)c1cc(-c2ccc(OC)cc2)c(-c2ccccn2)n(C)c1=O`, the Ki in test [3] is more than 667 nM; in test [1] it was more than 3000 nM; in test [2], 510 nM; in test [4], more than 667 nM.
Take `COc1ccc(-c2cc(-c3nccs3)c(=O)n(C)c2-c2ccncc2)cc1`: the percent modulation of GABA EC20 response is 32% in test [5], 56% in test [6] and 67% in test [7]. Further, the inhibitory constant (Ki) is 45 nM in test [1], 6.2 nM in test [2], more than 1000 nM in test [8] and 37 nM in test [4].
